Data from ChEMBL document CHEMBL1667749, “Design & synthesis of N'-[substituted] pyridine-4-carbohydrazides as potential anticonvulsant agents” (Eur J Med Chem, 2011).
Active and inactive are the calls of the source. The calls are words filed in the database; no cut-off is given here.

Columns and labels:
Mus musculus [1] = test: Anticonvulsant activity in albino CF-1 mouse assessed as protection against subcutaneous metrazol-induced seizures at 300 mg/kg, ip after 4 hrs; assay type: functional, organism-based; design: dose 300 mg/kg
How it was run: (§1)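 Male CF-1 mice, i.p. at 30, 100, 300 mg/kg in 0.5% methyl cellulose; metrazol dose convulsing 97% of animals injected s.c. in midline neck fold, mice isolated and watched 30 min; protected if no 3–5 s clonic spasm episode of limbs, jaws or vibrissae.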

Mus musculus [2] = test: Anticonvulsant activity in albino CF-1 mouse assessed as protection against maximal electroshock-induced seizures at 300 mg/kg, ip after 0.5 hrs; assay type: functional, organism-based; design: dose 300 mg/kg
How it was run: (§2)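 Male CF-1 mice (18–25 g), i.p. in 0.5% methyl cellulose at 30, 100 and 300 mg/kg; MES: 60 Hz, 50 mA, 0.2 s through tetracaine-primed corneal electrodes; protection = abolished hind limb tonic extension. Value given as minimum dose active in half or more of mice.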

Mus musculus [3] = test: Neurotoxicity in albino CF-1 mouse assessed as motor impairment at 300 mg/kg, ip after 4 hrs by rotarod test; assay type: toxicity, organism-based; design: dose 300 mg/kg, route intraperitoneal; conditions: in vivo
How it was run: (§3)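 Minimal motor impairment in male CF-1 mice by rotorod after i.p. dosing; toxic if animal falls off rotating rod 3 times within 1 min. Screen doses 30, 100, 300 mg/kg; quantitative TD50 (95% confidence interval) determined at time of peak effect.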

Mus musculus [4] = test: Neurotoxicity in albino CF-1 mouse assessed as motor impairment at 300 mg/kg, ip after 0.5 hrs by rotarod test; assay type: toxicity, organism-based; design: dose 300 mg/kg, route intraperitoneal; conditions: in vivo; how it was run: as §3
[5] = Octanol-phosphate buffer partition coefficient, log P of the compound at 5 mg, after 24 hrs by UV spectroscopic analysis; assay type: physicochemical
How it was run: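 5 mg compound added to 10 mL octanol plus 10 mL phosphate buffer in stoppered tube, mechanically shaken 24 h at room temperature, then left in separating funnel 6 h to equilibrate.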

Mus musculus [6] = test: Anticonvulsant activity in albino CF-1 mouse assessed as protection against maximal electroshock-induced seizures at 300 mg/kg, ip after 2 hrs; assay type: functional, organism-based; design: dose 300 mg/kg; how it was run: as §2
Mus musculus [7] = test: Anticonvulsant activity in albino CF-1 mouse assessed as protection against maximal electroshock-induced seizures at 300 mg/kg, ip after 4 hrs; assay type: functional, organism-based; design: dose 300 mg/kg; how it was run: as §2
Mus musculus [8] = test: Anticonvulsant activity in albino CF-1 mouse assessed as protection against subcutaneous metrazol-induced seizures at 300 mg/kg, ip after 0.5 hrs; assay type: functional, organism-based; design: dose 300 mg/kg; how it was run: as §1
Mus musculus [9] = test: Anticonvulsant activity in albino CF-1 mouse assessed as protection against 6 Hz psychomotor seizure at 100 mg/kg, ip after 0.5 hrs by minimal clonic seizure test; assay type: functional
How it was run: (§4)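 Male CF-1 mice (18–25 g), i.p. 100 mg/kg in 0.5% methyl cellulose suspension; 6 Hz corneal stimulation, 32 mA for 3 s, four mice per time point. Protected if no minimal clonic phase with stereotyped automatistic behaviour.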

Mus musculus [10] = test: Anticonvulsant activity in albino CF-1 mouse assessed as protection against 6 Hz psychomotor seizure at 100 mg/kg, ip after 0.25 hrs by minimal clonic seizure test; assay type: functional; how it was run: as §4
Mus musculus [11] = test: Anticonvulsant activity in albino CF-1 mouse assessed as protection against 6 Hz psychomotor seizure at 100 mg/kg, ip after 2 hrs by minimal clonic seizure test; assay type: functional; how it was run: as §4
Rattus norvegicus = test: Anticonvulsant activity in Sprague-Dawley rat assessed as protection against pilocarpine-induced status epilepticus at 600 mg/kg, ip; assay type: functional, organism-based; design: dose 600 mg/kg
How it was run: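 Male albino Sprague Dawley rats (150–180 g) dosed i.p., then challenged with pilocarpine; qualitative screen scored as protection or no protection, seizure severity graded on the Racine scale; N/F and deaths recorded, time taken post first Stage III seizure.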

Mus musculus [12] = test: Anticonvulsant activity in albino CF-1 mouse assessed as protection against 6 Hz psychomotor seizure at 100 mg/kg, ip after 4 hrs by minimal clonic seizure test; assay type: functional, organism-based; design: dose 100 mg/kg; how it was run: as §4
Mus musculus [13] = test: Anticonvulsant activity in albino CF-1 mouse assessed as protection against 6 Hz psychomotor seizure at 100 mg/kg, ip after 1 hr by minimal clonic seizure test; assay type: functional; how it was run: as §4
Mus musculus [14] = test: Anticonvulsant activity in ip dosed albino CF-1 mouse assessed as protection against 6 Hz psychomotor seizure after 1 hr by minimal clonic seizure test; assay type: functional; conditions: albino CF-1, ip
How it was run: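 Quantitative 6 Hz test in male CF-1 mice dosed i.p.; 32 mA for 3 s via corneal electrodes at time of peak effect; ED50 with 95% confidence interval, slope and standard error reported.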

[15] = Neuroprotective activity in hippocampal slices assessed as protection against kainic acid-induced cell death after 4 hrs; assay type: functional, tissue-based; conditions: Hippocampus
How it was run: (§5)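 Organotypic hippocampal slice cultures exposed to NMDA or kainic acid alone or with test compound; propidium iodide in all wells, cell death read as PI fluorescence intensity; qualitative primary screen.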

Mus musculus [16] = test: Anticonvulsant activity in ip dosed albino CF-1 mouse assessed as dose required to protect against maximal electroshock-induced seizures after 4 hrs; assay type: functional; how it was run: as §2
[17] = Neuroprotective activity in hippocampal slices assessed as protection against NMDA-induced cell death after 4 hrs; assay type: functional, tissue-based; conditions: Hippocampus; how it was run: as §5

logP at 24 h [5] | SMILES | Activity (Mus musculus [1]) | Activity (Mus musculus [2]) | Activity (Mus musculus [3]) | Activity (Mus musculus [4]) | Activity (Mus musculus [6]) | Activity (Mus musculus [7]) | Activity (Mus musculus [8]) | Activity (Mus musculus [10]) | Activity (Mus musculus [11]) | Activity (Mus musculus [12]) | Activity (Mus musculus [13]) | Activity (Mus musculus [9]) | also measured
3.2 | O=C(N/N=C\c1ccc(Oc2ccc3c(c2)OCO3)cc1)c1ccncc1 | inactive | inactive | Non-toxic | Non-toxic | inactive | inactive | inactive | – | – | – | – | – | –
– | O=C1Nc2ccccc2/C1=N\NC(=O)c1ccncc1 | inactive | inactive | – | – | inactive | inactive | inactive | Active | inactive | inactive | Active | – | Activity (Mus musculus [9]; route intraperitoneal): 50%; Activity (Rattus norvegicus): inactive
3.37 | O=C(N/N=C\c1ccc(Oc2ccccc2)cc1)c1ccncc1 | inactive | inactive | Non-toxic | Non-toxic | inactive | inactive | inactive | – | – | – | – | – | –
4.21 | Cc1cc(Oc2ccc(/C=N\NC(=O)c3ccncc3)cc2)ccc1Cl | inactive | inactive | Non-toxic | Non-toxic | inactive | inactive | inactive | Active | inactive | inactive | inactive | inactive | –
4.03 | O=C(N/N=C\c1ccc(Oc2ccc(Br)cc2)cc1)c1ccncc1 | inactive | inactive | Non-toxic | Non-toxic | inactive | inactive | inactive | inactive | Active | inactive | inactive | inactive | –
4.52 | O=C(N/N=C\c1ccc(Oc2ccc3ccccc3c2)cc1)c1ccncc1 | inactive | inactive | Non-toxic | Non-toxic | inactive | inactive | inactive | – | – | – | – | – | –
3.23 | O=C(N/N=C\c1ccc(Oc2ccc([N+](=O)[O-])cc2)cc1)c1ccncc1 | inactive | inactive | Non-toxic | Non-toxic | inactive | inactive | inactive | – | – | – | – | – | –
3.95 | O=C(N/N=C\c1ccc(Oc2ccc(Cl)cc2)cc1)c1ccncc1 | inactive | inactive | – | Non-toxic | inactive | inactive | inactive | – | – | – | – | – | –
3.65 | Cc1ccc(Oc2ccc(/C=N\NC(=O)c3ccncc3)cc2)cc1 | inactive | inactive | Non-toxic | Non-toxic | inactive | – | inactive | Active | – | inactive | – | Active | ED50 (Mus musculus [14]): > 200 mg/kg; Activity [15]: inactive; Activity (Mus musculus [11]; route intraperitoneal): 50%; Activity (Mus musculus [16]): 300 mg/kg; Activity [17]: inactive; Activity (Mus musculus [13]; route intraperitoneal): 75%
